In PMC9073132 (Journal of Pharmaceutical Analysis, 2021):

Type: in vivo, Wistar rats
Conditions: intragastric crude VB extract 200 mg/kg; concentrations lower than LLOQ
How it was run: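 Male Wistar rats (200 ± 20 g) were acclimated 7 days with food and water ad libitum. Crude extract, predissolved in 0.5% DMSO and dispersed in 5 mg/mL sodium carboxymethylcellulose, was given intragastrically at 200 mg/kg. Heparinized blood was taken on ice at 0–24 h (12 points) and spun; plasma was held at −20 °C. Plasma (100 μL) plus IS was extracted with ethyl acetate, then 14 bufadienolides quantified by UHPLC-MS/MS against LLOQ.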

Compound | Detection in rat plasma samples over the sampling period (LC-MS/MS quantitation)
CC(=O)O[C@H]1C[C@]2(O)[C@@H]3CC[C@@H]4C[C@@H](O)CC[C@]4(C)[C@H]3CC[C@]2(C)[C@H]1c1ccc(=O)oc1 [CS15, bufotalin] | not detected
C[C@]12CC[C@H]3[C@@H](CC[C@@H]4C[C@@H](O)CC[C@@]43C=O)[C@]13O[C@@H]3CC2c1ccc(=O)oc1 (stereo partly drawn) [CS16, resibufagin] | not detected
CC(=O)O[C@H]1[C@H]2O[C@]23[C@@H]2CC[C@]4(O)C[C@@H](O)CC[C@]4(C)[C@H]2CC[C@]3(C)[C@H]1c1ccc(=O)oc1 [CS19, cinobufotalin] | not detected
CC(=O)O[C@H]1[C@H]2O[C@]23[C@@H]2CC[C@@H]4C[C@@H](O)CC[C@]4(C=O)[C@H]2CC[C@]3(C)[C@H]1c1ccc(=O)oc1 [CS17, 19-oxocinobufagin] | not detected

Same assay, conditions: male, Wistar, rat, plasma, po, 200 mg/kg

Compound | AUC(0-t) | Cmax | MRT last | Tmax | half-life
C[C@]12CC[C@H](O)C[C@H]1CC[C@@H]1[C@@H]2CC[C@]2(C)[C@@H](c3ccc(=O)oc3)CC[C@]12O [CS21, bufalin] | 17 ± 1.76 ng·h/mL | 7.08 ± 1.85 ng/mL | 1.48 ± 0.115 h | 0.396 ± 0.292 h | 1.77 ± 0.821 h
C[C@]12CC[C@H](O)C[C@H]1CC[C@@H]1[C@@H]2[C@H](O)C[C@]2(C)[C@@H](c3ccc(=O)oc3)CC[C@]12O [CS36, gamabufotalin] | 223 ± 11.3 ng·h/mL | 84.4 ± 4 ng/mL | 2.5 ± 0.603 h | 0.812 ± 0.125 h | 2.82 ± 1.27 h
C[C@]12CC[C@H](O)C[C@@]1(O)CC[C@@H]1[C@@H]2CC[C@]2(C)[C@@H](c3ccc(=O)oc3)CC[C@]12O [CS14, telocinobufagin] | 7.22 ± 0.428 ng·h/mL | 4.84 ± 1.09 ng/mL | 0.932 ± 0.129 h | 0.521 ± 0.315 h | 1.88 ± 1.19 h
CC(=O)O[C@H]1[C@H]2O[C@]23[C@@H]2CC[C@@H]4C[C@@H](O)CC[C@]4(C)[C@H]2CC[C@]3(C)[C@H]1c1ccc(=O)oc1 [CS23, cinobufagin] | 5.2 ± 2.83 ng·h/mL | 7.29 ± 10.4 ng/mL | 0.913 ± 0.23 h | 0.833 ± 0.825 h | 1.32 ± 0.526 h
C[C@]12CC[C@H](O)C[C@H]1CC[C@@H]1[C@@H]2CC[C@]2(C)[C@@H](c3ccc(=O)oc3)[C@@H](O)[C@H]3O[C@]132 [CS30, desacetylcinobufagin] | 104 ± 6.06 ng·h/mL | 24.1 ± 2.27 ng/mL | 4.67 ± 1.01 h | 0.875 ± 0.25 h | 10.8 ± 5.24 h
C[C@]12CC[C@H](O)C[C@H]1CC[C@@H]1[C@@H]2CC[C@]2(C)[C@@H](c3ccc(=O)oc3)C[C@H]3O[C@]132 [CS22, resibufogenin] | 4.53 ± 0.701 ng·h/mL | 3.79 ± 3.78 ng/mL | 0.836 ± 0.141 h | 0.333 ± 0.204 h | 1.2 ± 0.477 h

Same assay, conditions: rat plasma, intragastric crude VB extract 200 mg/kg, n=4

Compound | AUC(0-t) | Cmax | MRT(0-t) | Tmax | t1/2
C[C@]12CC[C@H](O)C[C@H]1CC[C@@H]1[C@@H]2C(=O)[C@H](O)[C@]2(C)[C@@H](c3ccc(=O)oc3)CC[C@]12O [CS01, pseudobufarenogin] | 276.956 ± 60.642 ng·h/mL | 67.225 ± 14.218 ng/mL | 4.614 ± 0.481 h | 0.75 ± 0 h | 3.944 ± 1.276 h
C[C@]12CC[C@H]3[C@@H](CC[C@]4(O)C[C@@H](O)CC[C@]34C=O)[C@@]1(O)CC[C@@H]2c1ccc(=O)oc1 [CS04, hellebrigenin] | 104.246 ± 20.661 ng·h/mL | 13.35 ± 2.243 ng/mL | 6.478 ± 1.035 h | 1.438 ± 0.657 h | 4.884 ± 2.116 h
CC(=O)O[C@H]1[C@H]2O[C@]23[C@@H]2CC[C@]4(O)C[C@@H](O)CC[C@]4(C=O)[C@H]2CC[C@]3(C)[C@H]1c1ccc(=O)oc1 [CS11, 19-oxocinobufotalin] | 3.669 ± 0.511 ng·h/mL | 2.752 ± 0.814 ng/mL | 0.942 ± 0.05 h | 0.562 ± 0.239 h | 2.614 ± 2.802 h
C[C@]12CC[C@H](O)C[C@H]1CC[C@@H]1[C@@H]2[C@H](O)C(=O)[C@]2(C)[C@@H](c3ccc(=O)oc3)CC[C@]12O [CS03, arenobufagin] | 1487.316 ± 407.361 ng·h/mL | 466.5 ± 116.920 ng/mL | 3.338 ± 1.011 h | 0.938 ± 0.125 h | 4.537 ± 2.442 h
